The source made the active and inactive calls. The calls are words filed in the database; no cut-off is given here.
What was measured:
Cholinesterase [1] = molecular target: T1, Cholinesterase (Homo sapiens, UniProt P06276); assay: Inhibition of human plasma BuChE preincubated for 30 mins before substrate addition by Ellman's assay
Procedure, shortened: (§1)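 Ellman assay, phosphate buffer pH 8.0. Human plasma from heparinised venous blood, centrifuged and diluted 1 mL to 20 mL in buffer, with DTNB. Inhibitor, in acetonitrile/water 1:1 as vehicle, preincubated 30 min before butyrylthiocholine is added (final 0.5 mM); 412 nm read over 5 min. Screened at 100 μM; IC50 determined only where inhibition exceeded 90%. Controls without enzyme; n = 6.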

[2] = molecular target: Acetylcholinesterase (Electrophorus electricus) (UniProt O42275); assay: Inhibition of electric eel AChE at 100 uM preincubated for 30 mins before substrate addition by Ellman's assay
Procedure, shortened: (§2)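 Ellman assay, phosphate buffer pH 8.0. Inhibitor, in acetonitrile/water 1:1 as vehicle, preincubated with enzyme 30 min before acetylthiocholine is added (final 0.5 mM); 412 nm read over 5 min. Screened at 100 μM; IC50 found by serial lower concentrations only where inhibition exceeded 90%. Controls without enzyme account for spontaneous hydrolysis; n = 6.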

[3] = Selectivity for human plasma BuChE over electric eel AChE; assay type: cell-free
Procedure, shortened: (§3)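 Ratio of the 30 min BuChE and AChE IC50 values from the Ellman assays, using 100 μM in place of any IC50 that was not determined.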

Cholinesterase [4] = molecular target: T1, Cholinesterase; assay: Inhibition of human plasma BuChE at 100 uM preincubated for 30 mins before substrate addition by Ellman's assay; assay type: cell-free; procedure, shortened: as §1
Acetylcholinesterase = Acetylcholinesterase (Electrophorus electricus, UniProt O42275); assay: Inhibition of electric eel AChE preincubated for 30 mins before substrate addition by Ellman's assay; procedure, shortened: as §2
[5] = Selectivity for electric eel AChE over human plasma BuChE; assay type: cell-free; procedure, shortened: as §3
Mus musculus = assay: Inhibition of BuChE in CD1 mouse plasma at 1 mg/kg, ip administered as single dose measured after 72 hrs; assay type: functional, organism-based; parameters: dose 1 mg/kg
Procedure, shortened: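 Male CD-1 mice (35–40 g) given one ip injection, 0.1 mL per 10 g body weight, into the left lower abdominal quadrant; n = 9 split into three subgroups of 3 for serial sampling. Submandibular blood (about 50 μL) collected into lithium heparin and kept on ice; terminal sampling by cardiac puncture under ketamine/xylazine. Plasma spun 10 min at 4 °C, then BuChE activity read ex vivo by Ellman assay.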

T1 sequence (P06276 whole entry): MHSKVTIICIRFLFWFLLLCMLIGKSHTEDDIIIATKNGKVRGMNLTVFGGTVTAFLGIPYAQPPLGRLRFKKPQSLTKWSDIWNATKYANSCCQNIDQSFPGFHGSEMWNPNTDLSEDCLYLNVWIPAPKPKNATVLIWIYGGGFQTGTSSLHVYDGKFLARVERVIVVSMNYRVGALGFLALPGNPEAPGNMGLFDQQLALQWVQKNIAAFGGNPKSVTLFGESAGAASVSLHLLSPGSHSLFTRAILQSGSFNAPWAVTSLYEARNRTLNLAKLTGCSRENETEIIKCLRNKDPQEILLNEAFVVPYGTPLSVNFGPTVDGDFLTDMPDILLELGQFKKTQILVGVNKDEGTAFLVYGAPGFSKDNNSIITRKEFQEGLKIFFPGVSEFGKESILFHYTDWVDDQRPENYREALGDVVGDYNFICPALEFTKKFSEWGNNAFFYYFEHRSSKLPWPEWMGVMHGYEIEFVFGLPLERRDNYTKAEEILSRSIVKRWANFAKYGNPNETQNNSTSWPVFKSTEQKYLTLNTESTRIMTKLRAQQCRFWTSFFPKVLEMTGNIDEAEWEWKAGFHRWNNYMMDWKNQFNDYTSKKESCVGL
Acetylcholinesterase (Electrophorus electricus), sequence (O42275 24-633 limits assumed): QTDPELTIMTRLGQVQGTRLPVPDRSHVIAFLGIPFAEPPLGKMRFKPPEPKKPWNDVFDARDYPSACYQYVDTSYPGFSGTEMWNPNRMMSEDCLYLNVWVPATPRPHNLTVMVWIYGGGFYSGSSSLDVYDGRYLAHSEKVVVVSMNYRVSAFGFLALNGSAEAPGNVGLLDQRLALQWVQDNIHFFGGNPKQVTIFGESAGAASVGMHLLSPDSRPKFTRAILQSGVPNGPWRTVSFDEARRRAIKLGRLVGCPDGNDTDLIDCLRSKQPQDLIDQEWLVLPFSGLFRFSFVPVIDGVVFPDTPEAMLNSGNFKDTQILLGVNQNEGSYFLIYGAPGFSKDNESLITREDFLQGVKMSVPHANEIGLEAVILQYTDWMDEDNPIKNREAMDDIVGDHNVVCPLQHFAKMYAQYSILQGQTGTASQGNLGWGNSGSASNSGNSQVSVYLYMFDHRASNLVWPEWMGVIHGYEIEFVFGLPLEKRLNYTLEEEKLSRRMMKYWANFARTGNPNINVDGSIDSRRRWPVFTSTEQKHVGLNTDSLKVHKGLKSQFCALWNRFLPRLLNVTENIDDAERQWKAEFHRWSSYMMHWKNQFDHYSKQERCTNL
Acetylcholinesterase, sequence (O42275 whole entry): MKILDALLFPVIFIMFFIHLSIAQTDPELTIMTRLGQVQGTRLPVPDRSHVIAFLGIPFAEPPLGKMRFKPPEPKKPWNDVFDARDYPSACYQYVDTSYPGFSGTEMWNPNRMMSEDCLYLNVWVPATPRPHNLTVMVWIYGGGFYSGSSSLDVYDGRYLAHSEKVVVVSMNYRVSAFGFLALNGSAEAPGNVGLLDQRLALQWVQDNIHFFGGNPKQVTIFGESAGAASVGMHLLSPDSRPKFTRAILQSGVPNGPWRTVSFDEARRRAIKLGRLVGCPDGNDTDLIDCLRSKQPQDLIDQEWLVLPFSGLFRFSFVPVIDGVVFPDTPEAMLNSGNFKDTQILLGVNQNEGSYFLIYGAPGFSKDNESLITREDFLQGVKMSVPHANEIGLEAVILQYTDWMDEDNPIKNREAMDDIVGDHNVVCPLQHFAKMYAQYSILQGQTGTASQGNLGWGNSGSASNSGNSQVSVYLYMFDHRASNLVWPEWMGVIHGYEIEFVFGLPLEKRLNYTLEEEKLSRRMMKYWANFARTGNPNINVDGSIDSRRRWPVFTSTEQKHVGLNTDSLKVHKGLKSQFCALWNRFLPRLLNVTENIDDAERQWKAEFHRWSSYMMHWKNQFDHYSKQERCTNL

SMILES | IC50 (Cholinesterase [1]) | inhibition [2] | Selectivity ratio [3] | inhibition (Cholinesterase [4]) | IC50 (Acetylcholinesterase) | Selectivity ratio [5] | inhibition (Mus musculus)
CCCNC(=O)O[C@H]1CO[C@H]2[C@@H]1OC[C@H]2OC(=O)NCCC | 10.4 µM | 28% | 9.6 | – | – | – | –
O=C(NCc1ccccc1)O[C@H]1CO[C@H]2[C@@H]1OC[C@H]2OC(=O)NCc1ccccc1 | 0.4 µM | 77% | 250 | – | – | – | –
O=C(NCc1ccccc1)O[C@H]1CO[C@H]2[C@@H]1OC[C@H]2NC(=O)c1ccccc1 | – | 46% | – | 88% | – | – | –
O=C(Nc1ccccc1)O[C@H]1CO[C@H]2[C@@H]1OC[C@H]2OC(=O)Nc1ccccc1 | – | 77% | – | 20.6% | – | – | –
O=C(Nc1ccc([N+](=O)[O-])cc1)O[C@H]1CO[C@H]2[C@@H]1OC[C@H]2OC(=O)Nc1ccc([N+](=O)[O-])cc1 | – | – | – | 17.4% | 5.4 µM | 18.5 | –
[N-]=[N+]=N[C@@H]1CO[C@H]2[C@@H]1OC[C@@H]2OC(=O)NCc1ccccc1 | – | 5% | – | 50.4% | – | – | –
O=C(NCc1ccccc1)O[C@H]1CO[C@H]2[C@@H]1OC[C@H]2OCc1ccccc1 | 0.052 µM | 55% | 1920 | – | – | – | Active
O=C(Nc1ccc(Cl)cc1)O[C@H]1CO[C@H]2[C@@H]1OC[C@H]2OC(=O)Nc1ccc(Cl)cc1 | – | – | – | 7.96% | – | – | –
CCNC(=O)O[C@H]1CO[C@H]2[C@@H]1OC[C@H]2OC(=O)NCC | – | – | – | 55.1% | 6.5 µM | 15.4 | –
O=C(NCc1ccccc1)O[C@H]1CO[C@@H]2C=CO[C@H]12 | 10.2 µM | 9.8% | 9.7 | – | – | – | –
O=C(NCc1ccccc1)O[C@H]1CO[C@@H]2C(=O)CO[C@H]12 | – | 10% | – | 46% | – | – | –
CN1C(=O)CO[C@@H]2[C@@H](OC(=O)NCc3ccccc3)CO[C@@H]21 | – | 6.5% | – | 63% | – | – | –
O=C1CO[C@H]2[C@H](OC[C@@H]2OC(=O)NCc2ccccc2)O1 (relative stereo) | – | 10% | – | 56% | – | – | –
O=C(NCc1ccccc1)O[C@H]1CO[C@@H]2/C(=N/OC(=O)c3ccccc3)CO[C@H]12 | – | 9% | – | 64.8% | – | – | –
O=C(NCc1ccccc1)O[C@H]1CO[C@@H]2/C(=N/O)CO[C@H]12 | – | 83% | – | 40% | – | – | –
CCOC(=O)/C=C1\CO[C@@H]2[C@@H](OC(=O)NCc3ccccc3)CO[C@H]12 | 4.8 µM | 4.9% | 21 | – | – | – | –
CCCCNC(=O)O[C@H]1CO[C@H]2[C@@H]1OC[C@H]2OC(=O)NCCCC | 1.22 µM | 13% | 81 | – | – | – | –
